Source: ChEMBL document CHEMBL3992493, “New approach of delivering cytotoxic drugs towards CAIX expressing cells: A concept of dual-target drugs” (Eur J Med Chem, 2017)
Blank lines part the entries; values can stand above or below the compound they belong to. Active and inactive are the calls of the source. No cut-off for these calls is given here.

Columns and labels:
MDCK [1] = experiment: Cytotoxicity against carbonic anhydrase 9 knockdown MDCK cells assessed as reduction in cell viability at 500 nM pretreated for 1 hr followed by 4 Gy irradiation under anoxic condition by Alamar blue assay; assay type: cell-based, Canis lupus familiaris; conditions: dog, 0.5 µM
Procedure, shortened: (§1)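 MDCK cells with or without CAIX, pre-exposed 24 h to anoxia (≤0.02% O2, 5% CO2, balance N2) in pre-equilibrated DMEM. ATR inhibitors in 0.5% DMSO added 1 h before 4 Gy X-irradiation. Exposure 72 h total, medium replaced, then 72 h normoxic regrowth. Viability by 2 h alamarBlue in normoxia.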

Carbonic anhydrase 9 = Carbonic anhydrase 9 (Homo sapiens, UniProt Q16790); experiment: Binding affinity to recombinant human carbonic anhydrase 9 after 15 mins by stopped-flow CO2 hydration assay
MDCK [2] = experiment: Cytotoxicity against carbonic anhydrase 9 knockdown MDCK cells assessed as reduction in cell viability at 500 nM pretreated for 72 hrs followed by 72 hrs incubation under normoxic condition by Alamar blue assay; assay type: cell-based, Canis lupus familiaris; conditions: dog, 0.5 µM
Procedure, shortened: (§2)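 MDCK cells transfected with human CAIX or scrambled vector, normoxia (21% O2, 5% CO2). ATR inhibitors in 0.5% DMSO for 72 h, medium replaced, cells grown a further 72 h. Viability from 2 h alamarBlue conversion in normoxia.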

MDCK [3] = experiment: Cytotoxicity against MDCK cells expressing carbonic anhydrase 9 assessed as reduction in cell viability at 500 nM pretreated for 72 hrs followed by 72 hrs incubation under normoxic condition by Alamar blue assay; assay type: functional, cell-based; conditions: Canis lupus familiaris; procedure, shortened: as §2
MDCK [4] = experiment: Cytotoxicity against carbonic anhydrase 9 knockdown MDCK cells assessed as reduction in cell viability at 500 nM pretreated for 1 hr followed by 2 Gy irradiation under normoxic condition by Alamar blue assay; assay type: cell-based, Canis lupus familiaris; conditions: dog, 0.5 µM
Procedure, shortened: (§3)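 ATR inhibitor plus radiation: MDCK CAIX+/CAIX− cells were preconditioned 24 h under normoxia (21% O2) or anoxia (≤0.02% O2). Compound in 0.5% DMSO was added 1 h before X-irradiation, 2 Gy normoxic or 4 Gy anoxic. Total compound exposure was 72 h, then washout and 72 h normoxic regrowth. Readout was 2 h alamarBlue conversion, as relative viability.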

Carbonic anhydrase 2 = Carbonic anhydrase 2 (Homo sapiens, UniProt P00918); experiment: Binding affinity to recombinant human carbonic anhydrase 2 after 15 mins by stopped-flow CO2 hydration assay
Carbonic anhydrase 12 = Carbonic anhydrase 12 (Homo sapiens, UniProt O43570); experiment: Binding affinity to recombinant human carbonic anhydrase 12 after 15 mins by stopped-flow CO2 hydration assay
Carbonic anhydrase 1 = Carbonic anhydrase 1 (Homo sapiens, UniProt P00915); experiment: Binding affinity to recombinant human carbonic anhydrase 1 after 15 mins by stopped-flow CO2 hydration assay
MDCK [5] = experiment: Cytotoxicity against MDCK cells expressing carbonic anhydrase 9 assessed as reduction in cell viability at 500 nM pretreated for 1 hr followed by 2 Gy irradiation under normoxic condition by Alamar blue assay; assay type: functional, cell-based; conditions: Canis lupus familiaris
Procedure, shortened: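 MDCK CAIX+ cells (human CAIX transfected) under normoxia (21% O2, 5% CO2). ATR inhibitors in 0.5% DMSO added 1 h before X-irradiation with 2 Gy. Exposure 72 h total, medium replaced, then 72 h further growth. Viability by 2 h alamarBlue conversion in normoxia.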

MDCK [6] = experiment: Cytotoxicity against MDCK cells expressing carbonic anhydrase 9 assessed as reduction in cell viability at 500 nM pretreated for 1 hr followed by 4 Gy irradiation under anoxic condition by Alamar blue assay; assay type: functional, cell-based; conditions: Canis lupus familiaris; procedure, shortened: as §1
MDCK [7] = experiment: Cytotoxicity against MDCK cells expressing carbonic anhydrase 9 assessed as reduction in cell viability at 500 nM after 72 hrs under anoxic condition by Alamar blue assay; assay type: functional, cell-based; conditions: Canis lupus familiaris
Procedure, shortened: (§4)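 MDCK CAIX+ or CAIX− cells, 24 h anoxic preincubation (≤0.02% O2, 5% CO2) in pre-equilibrated DMEM. ATR inhibitors (0.5% DMSO) applied for 72 h without irradiation, then washed off, and 72 h normoxic regrowth. Readout by 2 h alamarBlue conversion under normoxia.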

MDCK [8] = experiment: Cytotoxicity against carbonic anhydrase 9 knockdown MDCK cells assessed as reduction in cell viability at 500 nM after 72 hrs under anoxic condition by Alamar blue assay; assay type: cell-based, Canis lupus familiaris; conditions: dog, 0.5 µM; procedure, shortened: as §4
HCT-116 [9] = experiment: Effect on mitochondrial respiration in human HCT116 cells expressing carbonic anhydrase 9 assessed as reduction in oxygen consumption rate at 2 mM […]; assay type: functional, cell-based
HCT-116 [10] = experiment: Effect on mitochondrial respiration in carbonic anhydrase 9 knockdown human HCT116 cells assessed as reduction in oxygen consumption rate at 2 mM […]; assay type: cell-based; conditions: hct-116, 2000 µM
MDCK [11] = experiment: Cytotoxicity against carbonic anhydrase 9 knockdown MDCK cells assessed as reduction in cell viability after 72 hrs under hypoxic condition by Alamar blue assay; assay type: cell-based; conditions: Canis lupus familiaris
MDCK [12] = experiment: Cytotoxicity against MDCK cells expressing carbonic anhydrase 9 assessed as surviving fraction incubated for 24 hrs measured after 7 days under hypoxic condition by methylene blue staining based clonogenic survival assay; assay type: functional, Canis lupus familiaris
Procedure, shortened: (§5)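 Confluent, high-density MDCK CAIX+/CAIX− cells, to allow CAIX-dependent medium acidification. Drug or vehicle (0.5% DMSO) for 24 h under normoxia (21% O2) or hypoxia (0.2% O2). Cells then trypsinised and reseeded in triplicate at known numbers, grown 7 days. Colonies fixed and stained with 0.4% methylene blue in 70% ethanol. Surviving fraction normalised to vehicle. Three independent biological repeats.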

[13] = Cytotoxicity against carbonic anhydrase 9 knockdown MDCK cells assessed as surviving fraction incubated for 24 hrs measured after 7 days under normoxic condition by methylene blue staining based clonogenic survival assay; assay type: cell-based, Canis lupus familiaris; conditions: dog, read-out: Survival; procedure, shortened: as §5
MDCK [14] = experiment: Cytotoxicity against carbonic anhydrase 9 knockdown MDCK cells assessed as reduction in cell viability after 72 hrs under normoxic condition by Alamar blue assay; assay type: cell-based; conditions: Canis lupus familiaris
MDCK [15] = experiment: Cytotoxicity against MDCK cells expressing carbonic anhydrase 9 assessed as reduction in cell viability after 72 hrs under hypoxic condition by Alamar blue assay; assay type: functional, cell-based; conditions: Canis lupus familiaris
MDCK [16] = experiment: Cytotoxicity against MDCK cells expressing carbonic anhydrase 9 assessed as reduction in cell viability after 72 hrs under normoxic condition by Alamar blue assay; assay type: functional, cell-based; conditions: Canis lupus familiaris
HCT-116 [17] = experiment: Effect on mitochondrial respiration in carbonic anhydrase 9 knockdown human HCT116 cells assessed as reduction in oxygen consumption rate at 0.5 mM after 24 hrs under hypoxic condition […]; assay type: ADME, cell-based; conditions: hct-116, 24 h, 500 µM
Procedure, shortened: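 HCT116 cells with constitutive CAIX knockdown or scrambled control were seeded at 1.5×10^4 cells/well and kept 18 h at 0.2% O2. Medium was then switched to DMEM with 25 mM glucose, 4 mM glutamine and 1 mM pyruvate, 60 min before assay, in a CO2-free incubator at 37 °C. Seahorse XF96 oxygen consumption rate was read at baseline and after injection of drug or PBS vehicle. Values were normalized to BCA protein.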

MDCK [18] = experiment: Cytotoxicity against carbonic anhydrase 9 knockdown MDCK cells assessed as reduction in cell viability at 50 nM pretreated for 1 hr followed by 4 Gy irradiation under anoxic condition by Alamar blue assay; assay type: cell-based, Canis lupus familiaris; conditions: dog, 0.05 µM; procedure, shortened: as §3
MDCK [19] = experiment: Cytotoxicity against MDCK cells expressing carbonic anhydrase 9 assessed as reduction in cell viability at 50 nM pretreated for 72 hrs followed by 72 hrs incubation under normoxic condition by Alamar blue assay; assay type: functional, cell-based; conditions: Canis lupus familiaris
Procedure, shortened: (§6)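 ATR inhibitor without irradiation: MDCK CAIX+ or scrambled-control CAIX− cells were preconditioned 24 h at ≤0.02% O2 (anoxia) or 21% O2. Compound was added in 0.5% DMSO for 72 h, then washed off. Cells regrew 72 h under normoxia, followed by 2 h alamarBlue conversion. Viability is relative to control.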

MDCK [20] = experiment: Cytotoxicity against carbonic anhydrase 9 knockdown MDCK cells assessed as reduction in cell viability at 50 nM pretreated for 1 hr followed by 2 Gy irradiation under normoxic condition by Alamar blue assay; assay type: cell-based, Canis lupus familiaris; conditions: dog, 0.05 µM; procedure, shortened: as §3
MDCK [21] = experiment: Cytotoxicity against MDCK cells expressing carbonic anhydrase 9 assessed as reduction in cell viability at 50 nM pretreated for 1 hr followed by 2 Gy irradiation under normoxic condition by Alamar blue assay; assay type: functional, cell-based; conditions: Canis lupus familiaris; procedure, shortened: as §3
MDCK [22] = experiment: Cytotoxicity against MDCK cells expressing carbonic anhydrase 9 assessed as reduction in cell viability at 50 nM after 72 hrs under anoxic condition by Alamar blue assay; assay type: functional, cell-based; conditions: Canis lupus familiaris; procedure, shortened: as §6
MDCK [23] = experiment: Cytotoxicity against carbonic anhydrase 9 knockdown MDCK cells assessed as reduction in cell viability at 50 nM pretreated for 72 hrs followed by 72 hrs incubation under normoxic condition by Alamar blue assay; assay type: cell-based, Canis lupus familiaris; conditions: dog, 0.05 µM; procedure, shortened: as §6
MDCK [24] = experiment: Cytotoxicity against MDCK cells expressing carbonic anhydrase 9 assessed as reduction in cell viability at 50 nM pretreated for 1 hr followed by 4 Gy irradiation under anoxic condition by Alamar blue assay; assay type: functional, cell-based; conditions: Canis lupus familiaris; procedure, shortened: as §3
MDCK [25] = experiment: Cytotoxicity against carbonic anhydrase 9 knockdown MDCK cells assessed as reduction in cell viability at 50 nM after 72 hrs under anoxic condition by Alamar blue assay; assay type: cell-based, Canis lupus familiaris; conditions: dog, 0.05 µM; procedure, shortened: as §6

Sequence of Carbonic anhydrase 1 (P00915 whole entry): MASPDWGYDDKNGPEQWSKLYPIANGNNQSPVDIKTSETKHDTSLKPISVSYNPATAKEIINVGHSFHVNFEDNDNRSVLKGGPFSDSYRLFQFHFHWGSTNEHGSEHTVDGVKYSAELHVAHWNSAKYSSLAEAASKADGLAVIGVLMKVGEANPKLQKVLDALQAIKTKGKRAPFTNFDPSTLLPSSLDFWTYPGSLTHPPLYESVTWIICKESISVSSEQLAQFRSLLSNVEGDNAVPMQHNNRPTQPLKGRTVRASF
Sequence of Carbonic anhydrase 12 (O43570 whole entry): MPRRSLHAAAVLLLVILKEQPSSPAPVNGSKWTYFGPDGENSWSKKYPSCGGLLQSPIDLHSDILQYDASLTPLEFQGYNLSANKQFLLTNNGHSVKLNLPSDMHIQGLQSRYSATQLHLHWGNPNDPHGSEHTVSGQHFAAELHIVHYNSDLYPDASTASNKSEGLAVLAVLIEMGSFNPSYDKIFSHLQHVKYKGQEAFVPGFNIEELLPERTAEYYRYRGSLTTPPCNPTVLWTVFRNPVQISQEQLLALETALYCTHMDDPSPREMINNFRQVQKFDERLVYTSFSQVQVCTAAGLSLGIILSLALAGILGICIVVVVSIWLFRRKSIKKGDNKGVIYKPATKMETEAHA

Ki (Carbonic anhydrase 9): > 50 µM | Ki (Carbonic anhydrase 2): > 50 µM | Ki (Carbonic anhydrase 12): > 50 µM | Ki (Carbonic anhydrase 1): > 50 µM
Compound: CS(=O)(=O)c1ccc(-c2cnc(NS(N)(=O)=O)c(C(=O)Nc3ccccc3)n2)cc1
Activity (MDCK [1]): Non-Toxic | Activity (MDCK [2]): Toxic | Activity (MDCK [3]): Active | Activity (MDCK [4]): Non-Toxic | Activity (MDCK [5]): Active | Activity (MDCK [6]): Active | Activity (MDCK [7]): Active | Activity (MDCK [8]): Toxic

Ki (Carbonic anhydrase 9): > 50 µM | Ki (Carbonic anhydrase 2): > 50 µM | Ki (Carbonic anhydrase 12): > 50 µM | Ki (Carbonic anhydrase 1): > 50 µM
Compound: CNCc1ccc(-c2cc(-c3nc(-c4ccc(S(=O)(=O)C(C)C)cc4)cnc3N)on2)cc1 [BERZOSERTIB]
Activity (MDCK [18]): Non-Toxic | Activity (MDCK [19]): Active | Activity (MDCK [20]): Non-Toxic | Activity (MDCK [21]): Active | Activity (MDCK [22]): Active | Activity (MDCK [23]): Toxic | Activity (MDCK [24]): Active | Activity (MDCK [25]): Toxic

The remaining lines, values behind:

Compound: Cl.N=C(N)NC(=N)NCCc1ccc(S(N)(=O)=O)cc1
Ki (Carbonic anhydrase 9): 0.0202 µM | Activity (HCT-116 [9]): inactive | Activity (HCT-116 [10]): Non-Toxic

Compound: Cn1nnc2c(C(=O)NOS(N)(=O)=O)ncn2c1=O
Ki (Carbonic anhydrase 9): > 50 µM | IC50 (MDCK [11]): 1000 µM | Survival (MDCK [12]): 26.1% | Ki (Carbonic anhydrase 2): > 50 µM | Ki (Carbonic anhydrase 12): > 50 µM | Ki (Carbonic anhydrase 1): > 50 µM | viability at 24 h [13]: 46.1% | IC50 (MDCK [14]): 719 µM | IC50 (MDCK [15]): > 1000 µM | IC50 (MDCK [16]): > 1000 µM

Compound: [H]/N=C(/N)N/C(=N/[H])NCCc1ccccc1 [PHENFORMIN]
Ki (Carbonic anhydrase 9): > 50 µM | Activity (HCT-116 [17]): Toxic | Ki (Carbonic anhydrase 2): > 50 µM | Ki (Carbonic anhydrase 12): > 50 µM | Ki (Carbonic anhydrase 1): > 50 µM
